According to PMC4291291 (European journal of medicinal chemistry, 2014):
Converted amounts (≈) assume the structure as drawn.

Assays:
[1] = test system: bioactivity of mevalonate; conditions: 200 μM concentration; cited from earlier work
[2] = Stability in human plasma at 37 °C; assay type: in vitro ADME
[3] = Enantiomeric ratio during incubation with human plasma; assay type: in vitro ADME; conditions: Chiral Cel OD-H
Procedure, shortened: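 Test compound (100 mM acetonitrile stock) added to human plasma, which was diluted with distilled water and pre-warmed 5 min, then incubated at 37 °C. At t1/4 and t1/2, portions were quenched with acetonitrile and run on HPLC with a Chiral Cel OD-H column; LC/MS also used. Ratio taken from each enantiomer's peak integration.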

[4] = test system: Streptococcus pneumoniae strain TIGR4; test: Minimal inhibitory concentration; assay type: cell-based
Stability in PBS buffer = assay type: physicochemical; conditions: pH 7.4
Procedure, shortened: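 Test compound (10 mM acetonitrile stock, diluted 1:10) incubated in PBS pH 7.4 at 37 °C. Aliquots were taken at various times and injected directly onto HPLC with UV detection; run twice per compound. t1/2 = ln(2)/b, where b is the slope of ln(remaining parent fraction) versus time (one-phase decay).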

[5] = test system: Staphylococcus aureus (TCH1516); test: MIC against additional organisms; assay type: cell-based
[6] = test system: Streptococcus agalactiae (GBS COH1); test: MIC against additional organisms; assay type: cell-based
[7] = test system: Streptococcus pyogenes (GAS 5448); test: MIC against additional organisms; assay type: cell-based
E. coli K12 = test: MIC against additional organisms; assay type: cell-based
[8] = test system: HaCaT human keratinocytes; test: General cytotoxicity by lactate dehydrogenase; assay type: cell-based; conditions: concentrations up to 1.6 mM, 24 h
[9] = test system: vancomycin resistant Enterococcus (VRE); test: MIC against additional organisms; assay type: cell-based
RAW murine macrophages = test: General cytotoxicity by lactate dehydrogenase; assay type: cell-based; conditions: concentrations up to 1.6 mM, 24 h
[10] = Stability of ester promoiety in deuterated PBS buffer; assay type: physicochemical
Procedure, shortened: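 Deuterated PBS pH 7.4 in D2O (NaCl 137 mM, KCl 2.7 mM, Na2HPO4 10.1 mM, KH2PO4 1.8 mM). Test compound (1.0 mg, 4 μmol) dissolved in 800 μL of this buffer in an NMR tube and held at 37 °C. 1H NMR taken at 30 min, 1 h, 4 h, 24 h and 48 h. Decomposition judged from the integration ratio of impurity to parent signals.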

human MK = conditions: at concentrations that effectively inhibit the S. pneumoniae system; cited from earlier work
[11] = Stability of prospective decomposition intermediates of 23 in PBS buffer; assay type: physicochemical
[12] = t1/2 (min) of carbonate analogues in human plasma, footnote a: hydrolysis occurred only at carbonate promoieties
[13] = Streptococcus pneumoniae, TIGR4, 24 h
[14] = t1/2 (min) of benzyl amide and ester analogues in human plasma, footnote a: hydrolysis occurred only at the acetyl promoiety

In the case of 6-fluoromevalonate, the “block of the related bioactivity of mevalonate” value [1] is given as “completely blocks”.
With `CC1(CC(=O)Oc2ccccc2)CCOC(=O)O1` (stereo not shown) [9a, Phenyl 2-(4-methyl-2-oxo-1,3-dioxan-4-yl)acetate] the half-life at 4 mM [2, 12] was less than 0.05 h.
Molecule `CC1(CC(=O)Oc2ccc(F)cc2)CCOC(=O)O1` (stereo not shown) [9b, 4-Fluorophenyl 2-(4-methyl-2-oxo-1,3-dioxan-4-yl)acetate] has a half-life at 4 mM [2, 12] of less than 0.05 h.
`CC1(CC(=O)Nc2ccccc2)CCOC(=O)O1` (stereo not shown) [10a, 2-(4-Methyl-2-oxo-1,3-dioxan-4-yl)-N-phenylacetamide] showed a half-life at 4 mM [2, 12] of less than 0.05 h.
With `CC1(CC(=O)NCc2ccccc2)CCOC(=O)O1` (stereo not shown) [10b, N-Benzyl-2-(4-methyl-2-oxo-1,3-dioxan-4-yl)acetamide] the half-life at 4 mM [2, 12] was 0.133 h, the “integration ratio of each enantiomer” value ([3]; at 4 min) was 48/52 and the “integration ratio of each enantiomer” value ([3]; at 8 min) was 46/54.
For `CC1(CC(=O)NCc2ccc(F)cc2)CCOC(=O)O1` (stereo not shown) [10c, N-(4-Fluorobenzyl)-2-(4-methyl-2-oxo-1,3-dioxan-4-yl)acetamide], the half-life at 4 mM [2, 12] was 0.133 h.
For `O=C(CC1(CF)CCOC(=O)O1)OCc1ccc(F)cc1` (stereo not shown) [18a, 4-Fluorobenzyl 2-(4-(fluoromethyl)-2-oxo-1,3-dioxan-4-yl)acetate], the “antibacterial activity against S. pneumoniae (in words)” value (“antibacterial activity” for short) ([4]; S. pneumoniae, THB medium) was “generally inactive”, the MIC [4, 13] was greater than 1600 µM and the half-life (Stability in PBS buffer) was 26 h.
`O=C(CC1(CF)CCOC(=O)O1)OCc1ccc(F)cc1F` (stereo not shown) [18b, 2,4-Difluorobenzyl 2-(4-(fluoromethyl)-2-oxo-1,3-dioxan-4-yl)acetate] gave a half-life (Stability in PBS buffer) of 22 h.
With `O=C(CC1(C(F)(F)F)CCOC(=O)O1)OCc1ccc(F)cc1` (stereo not shown) [25a, 4-Fluorobenzyl 2-(2-oxo-4-(trifluoromethyl)-1,3-dioxan-4-yl)acetate] the MIC ([5]; Staphylococcus aureus) was greater than 1600 µM, the MIC ([6]; Streptococcus agalactiae) was greater than 1600 µM and the “antibacterial activity” value ([4]; S. pneumoniae, THB medium) was “marginally active”. The MIC [4, 13] was 1600 µM (≈ 538 µg/mL), the MIC ([7]; Streptococcus pyogenes) was greater than 1600 µM and the MIC (E. coli K12; Escherichia coli, K12) was greater than 1600 µM. For the same molecule, the “general cytotoxicity (LDH release vs media alone)” value [8] was “No evidence of general cytotoxicity”, the MIC ([9]; Enterococcus, VRE) was greater than 1600 µM and the half-life (Stability in PBS buffer) was 6 h. The “general cytotoxicity (LDH release vs media alone)” value (RAW murine macrophages) was “No evidence of general cytotoxicity”.
With `O=C(CC1(C(F)(F)F)CCOC(=O)O1)OCc1ccc(F)cc1F` (stereo not shown) [25b, 2,4-Difluorobenzyl 2-(2-oxo-4-(trifluoromethyl)-1,3-dioxan-4-yl)acetate] the half-life (Stability in PBS buffer) was 5 h.
With `O=C(CC1(C(F)(F)F)CCOC(c2ccccc2)O1)NCc1ccccc1` (stereo not shown) [32b, N-Benzyl-2-(2-phenyl-4-(trifluoromethyl)-1,3-dioxan-4-yl)acetamide] the “antibacterial activity” value ([4]; S. pneumoniae, THB medium) was “lack activity” and the MIC [4, 13] was greater than 1600 µM.
Molecule `CC(=O)OCCC(O)(CF)CC(=O)NCc1ccccc1` (stereo not shown) [38a, 5-(Benzylamino)-3-(fluoromethyl)-3-hydroxy-5-oxopentyl acetate] has a half-life at 4 mM [2, 14] of 0.333 to 0.5 h and an MIC [4, 13] greater than 1600 µM.
Molecule `COC(=O)CC(O)(CF)CCOC(C)=O` (stereo not shown) [38b, Methyl 5-acetoxy-3-(fluoromethyl)-3-hydroxypentanoate] has an MIC [4, 13] greater than 1600 µM.
With `CCOC(=O)CC(O)(CF)CCOC(C)=O` (stereo not shown) [38c, Ethyl 5-acetoxy-3-(fluoromethyl)-3-hydroxypentanoate] the MIC [4, 13] was greater than 1600 µM, the “decomposition after 48 h” value ([10]; deuterated PBS buffer pH 7.4, 37 °C, 48 h, 1H NMR integration ratio) was “less than 5%” and the half-life ([10]; deuterated PBS buffer, pH 7.4) was greater than 48 h.
In the case of `C[C@@](O)(CCOP(=O)(O)OP(=O)(O)O)CC(=O)O` [DPM, 5-diphosphomevalonate], the “inhibition of human MK” value (human MK) is given as “not inhibited”.
For `CC1(CC(=O)OCc2ccccc2)CCOC(=O)O1` (stereo not shown) [compound 4, Benzyl 2-(4-methyl-2-oxo-1,3-dioxan-4-yl)acetate], the half-life at 4 mM [2, 12] was 0.0667 h, the “integration ratio of each enantiomer” value ([3]; at 2 min) was 35/65 and the “integration ratio of each enantiomer” value ([3]; at 4 min) was 41/59. The half-life (Stability in PBS buffer) was greater than 48 h.
In the case of `O=C(CC1(CF)CCOC(=O)O1)OCc1ccccc1` (stereo not shown) [compound 16, Benzyl 2-(4-(fluoromethyl)-2-oxo-1,3-dioxan-4-yl)acetate], the “antibacterial activity” value ([4]; S. pneumoniae, THB medium) is reported as “generally inactive”, the MIC [4, 13] is reported as greater than 1600 µM and the half-life (Stability in PBS buffer) is reported as 25 h.
With `O=C(CC1(C(F)(F)F)CCOC(=O)O1)OCc1ccccc1` (stereo not shown) [compound 23, Benzyl 2-(2-oxo-4-(trifluoromethyl)-1,3-dioxan-4-yl)acetate] the half-life (Stability in PBS buffer) was 5 h.
For `O=C1CC(O)(C(F)(F)F)CCO1` (stereo not shown) [compound 26, 4-Hydroxy-4-(trifluoromethyl)tetrahydro-2H-pyran-2-one], the MIC ([5]; Staphylococcus aureus) was greater than 1600 µM, the MIC ([6]; Streptococcus agalactiae) was 800 µM (≈ 147 µg/mL) and the MIC ([4]; Streptococcus pneumoniae, TIGR4) was 800 µM (≈ 147 µg/mL). The MIC [4, 13] was 800 µM (≈ 147 µg/mL), the MIC ([7]; Streptococcus pyogenes) was 200 µM (≈ 36.8 µg/mL) and the half-life [11] was roughly 1 min. The MIC (E. coli K12; Escherichia coli, K12) was greater than 1600 µM, the “general cytotoxicity (LDH release vs media alone)” value [8] was “No evidence of general cytotoxicity” and the MIC ([9]; Enterococcus, VRE) was greater than 1600 µM. For the same molecule, the “general cytotoxicity (LDH release vs media alone)” value (RAW murine macrophages) was “No evidence of general cytotoxicity”.
In the case of `O=C1CC(O)(CF)CCO1` (stereo not shown) [compound 28, 6-fluoromevalolactone], the MIC ([5]; Staphylococcus aureus (TCH1516)) is reported as greater than 1600 µM, the MIC ([6]; Streptococcus agalactiae (GBS COH1)) is reported as greater than 1600 µM and the “potency relative to 6,6,6-trifluoromevalolactone (26)” value ([4]; S. pneumoniae MIC ratio) is reported as 4 fold. For the same molecule, the MIC ([4]; S. pneumoniae, THB media) was 200 µM (≈ 29.6 µg/mL), the “MIC” value ([4]; S. pneumoniae, THB medium, 24 h, 37 °C, lowest drug concentration that reduced growth by 80% or more) was 200 µM (≈ 29.6 µg/mL) and the MIC ([7]; Streptococcus pyogenes (GAS 5448)) was greater than 1600 µM. For the same molecule, the MIC (E. coli K12; E. coli K12) was greater than 1600 µM and the MIC ([9]; vancomycin resistant Enterococcus (VRE)) was greater than 1600 µM.
With `CC(O)(CCO)CC(=O)NCc1c(F)c(F)c(F)c(F)c1F` (stereo not shown) [compound 34, 3,5-Dihydroxy-3-methyl-N-((perfluorophenyl)methyl)pentanamide] the half-life ([2]; half-life in human plasma) was greater than 2 h.
`CC(=O)OCCC(C)(O)CC(=O)NCc1c(F)c(F)c(F)c(F)c1F` (stereo not shown) [compound 35, 3-Hydroxy-3-methyl-5-oxo-5-(((perfluorophenyl)methyl)amino)pentyl acetate] gave a half-life at 4 mM [2, 14] of 0.333 to 0.5 h.
In the case of `CC1(C)S[C@@H]2[C@H](NC(=O)Cc3ccccc3)C(=O)N2[C@H]1C(=O)O` [penicillin G, reference compound], the MIC ([5]; Staphylococcus aureus) is reported as less than 12.5 µM, the MIC ([6]; Streptococcus agalactiae) is reported as less than 12.5 µM and the MIC ([7]; Streptococcus pyogenes) is reported as less than 12.5 µM. The MIC (E. coli K12; Escherichia coli, K12) was less than 12.5 µM and the MIC ([9]; Enterococcus, VRE) was less than 12.5 µM.
Work on `CN[C@H](CC(C)C)C(=O)N[C@H]1C(=O)N[C@@H](CC(N)=O)C(=O)N[C@H]2C(=O)N[C@H]3C(=O)N[C@H](C(=O)N[C@H](C(=O)O)c4cc(O)cc(O)c4-c4cc3ccc4O)[C@H](O)c3ccc(c(Cl)c3)Oc3cc2cc(c3O[C@@H]2O[C@H](CO)[C@@H](O)[C@H](O)[C@H]2O[C@H]2C[C@](C)(N)[C@H](O)[C@H](C)O2)Oc2ccc(cc2Cl)[C@H]1O` [vancomycin, reference compound] yielded an MIC ([5]; Staphylococcus aureus) of less than 12.5 µM, an MIC ([6]; Streptococcus agalactiae) of less than 12.5 µM and an MIC ([7]; Streptococcus pyogenes) of less than 12.5 µM. For the same molecule, the MIC (E. coli K12; Escherichia coli, K12) was less than 12.5 µM and the MIC ([9]; Enterococcus, VRE) was less than 12.5 µM.
